From ChEMBL document CHEMBL1122686, “Troponoids. 6. Troponylpiperazines: a new class of dopamine agonists” (1984)
Activity calls are given as the source filed them. The rule behind the calls is not given here.

Assays:
Rattus norvegicus [1] = assay: Inhibition of the 6-OHDA-induced Hypokinesia in rat, at 50 mg/Kg sc, expressed as cumulative ambulation score; inactive; format: functional, organism-based
Method in brief: (§1)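 Male Sprague-Dawley rats (~280 g), anesthetized with pentobarbital, got 6-OHDA (26 µg/4 µL) bilaterally into the anterolateral hypothalamus. Four days later, only near-akinetic rats in a 36-square open field were used. Doses were free base, given sc in distilled water or Tween 80 suspension. Ambulation (all four limbs in one square) was scored in six 2-min periods at 15–120 min, then summed.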

Rattus norvegicus [2] = assay: Inhibition of the 6-OHDA-induced Hypokinesia in rat, at 50 mg/Kg sc, expressed as cumulative ambulation score; format: functional; method in brief: as §1
Rattus norvegicus [3] = organism: Rattus norvegicus; assay: Duration of activity was determined; format: functional
Method in brief: (§2)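 Rats (~250 g at surgery, pentobarbital 40 mg/kg ip) received unilateral 6-OHDA (8 µg in 3 µL) to lesion the nigrostriatal pathway. At 3–4 weeks, rats turning 8–10 times/min after apomorphine 0.25 mg/kg sc were selected. They were housed singly, food-restricted to 350–400 g, dosed sc (free base) in groups of 4–8, and placed at once in automatic rotometers. Total contralateral turns (mean ± SEM) and duration of action (h) were recorded.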

Rattus norvegicus [4] = assay: Inhibition of the 6-OHDA-induced Hypokinesia in rat, at 10 mg/Kg sc, expressed as cumulative ambulation score; format: functional; method in brief: as §1
Rattus norvegicus [5] = assay: Rotational behavior induced by the compound in rats with a unilateral 6-OHDA-induced lesion of the Nigro-striatal dopamine, at 8 mg/Kg sc; format: functional; method in brief: as §2
Rattus norvegicus [6] = assay: Inhibition of the 6-OHDA-induced Hypokinesia in rat, at 25 mg/Kg sc, expressed as cumulative ambulation score; inactive; format: functional, organism-based; method in brief: as §1
Rattus norvegicus [7] = assay: Rotational behavior induced by the compound in rats with a unilateral 6-OHDA-induced lesion of the Nigro-striatal dopamine, at 50 mg/Kg sc; duration of activity=6 hr; format: functional; method in brief: as §2
Rattus norvegicus [8] = assay: Rotational behavior induced by the compound in rat with a unilateral 6-OHDA-induced lesion of the Nigro-striatal dopamine, at 75 mg/Kg sc; format: functional; method in brief: as §2
Rattus norvegicus [9] = assay: Rotational behavior induced by the compound in rat with a unilateral 6-OHDA-induced lesion of the Nigro-striatal dopamine, at 25 mg/Kg sc; duration of activity=4 hr; format: functional; method in brief: as §2
Rattus norvegicus [10] = organism: Rattus norvegicus; assay: Duration of activity in rat; format: functional; method in brief: as §2
Rattus norvegicus [11] = assay: Inhibition of the 6-OHDA-induced Hypokinesia in rat, at 25 mg/Kg sc, expressed as cumulative ambulation score; format: functional; method in brief: as §1
Rattus norvegicus [12] = assay: Rotational behavior induced by the compound in rat with a unilateral 6-OHDA-induced lesion of the Nigro-striatal dopamine, at 50 mg/Kg sc; duration of activity=6 hr; format: functional; method in brief: as §2
Rattus norvegicus [13] = assay: Rotational behavior induced by the compound in rat with a unilateral 6-OHDA-induced lesion of the Nigro-striatal dopamine, at 50 mg/Kg sc, duration of activity=6 hr; format: functional
Rattus norvegicus [14] = assay: Rotational behavior induced by the compound in rat with a unilateral 6-OHDA-induced lesion of the Nigro-striatal dopamine, at 25 mg/Kg sc; duration of activity=5 hr; format: functional
Rattus norvegicus [15] = assay: Rotational behavior induced by the compound in rat with a unilateral 6-OHDA-induced lesion of the Nigro-striatal dopamine, at 75 mg/Kg sc; duration of activity=9 hr; format: functional
Rattus norvegicus [16] = assay: Effect on dopamine agonist-induced rotation in unilaterally 6-OH-DA-lesioned rat at 0.25 mg/kg, ip; Compound 35 was injected subcutaneously at 75 mg/kg; format: functional
Method in brief: (§3)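 Rats were unilaterally 6-OHDA-lesioned and apomorphine-screened for rotation. Haloperidol (0.1, 0.25 or 0.5 mg/kg ip) or vehicle was given 1 h before the DA agonist (75 mg/kg sc). Total contralateral turns were counted automatically in rotometers (mean ± SEM). Percent decrease was taken relative to vehicle pretreatment, with significance by Student's t test.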

Rattus norvegicus [17] = assay: Effect on dopamine agonist-induced rotation in unilaterally 6-OH-DA-lesioned rat at 0.1 mg/kg, ip; Compound 35 was injected subcutaneously at 75 mg/kg; format: functional; method in brief: as §3
Rattus norvegicus [18] = assay: Percent decrease on dopamine agonist-induced rotation in unilaterally 6-OH-DA-lesioned rat at 0.25 mg/kg; format: functional; method in brief: as §3
Rattus norvegicus [19] = assay: Drug pretreatment vs. vehicle pretreatment; statistical analysis by Student''s t test at 0.1 mg/kg; NS-Not Significant; format: functional, organism-based; design: dose 0.1 mg/kg; method in brief: as §3
Rattus norvegicus [20] = assay: Effect on dopamine agonist-induced rotation in unilaterally 6-OH-DA-lesioned rat at 0.5 mg/kg, ip; Compound 35 was injected subcutaneously at 75 mg/kg; format: functional; method in brief: as §3
Rattus norvegicus [21] = assay: Percent decrease on dopamine agonist-induced rotation in unilaterally 6-OH-DA-lesioned rat at 0.5 mg/kg; format: functional; method in brief: as §3
Rattus norvegicus [22] = assay: Percent decrease on dopamine agonist-induced rotation in unilaterally 6-OH-DA-lesioned rat at 0.1 mg/kg; format: functional; method in brief: as §3

O=c1cccccc1N1CCN(CCOc2ccccc2)CC1
Score (Rattus norvegicus [1]): inactive

Br.O=c1c(Br)ccccc1N1CCN(CCO)CC1
Score (Rattus norvegicus [2]): 136

CC(=O)NCCN1CCN(c2cccccc2=O)CC1
Score (Rattus norvegicus [1]): inactive

CC(C)C[C@H]1C(=O)N2CCC[C@H]2[C@]2(O)O[C@](NC(=O)[C@@H]3C=C4c5cccc6[nH]c(Br)c(c56)C[C@H]4N(C)C3)(C(C)C)C(=O)N12 [BROMOCRIPTINE]
Duration of action (Rattus norvegicus [3]): 18 h
Score (Rattus norvegicus [4]): 112
Score (Rattus norvegicus [5]): 4868

CCCCN1CCN(c2cccccc2=O)CC1
Score (Rattus norvegicus [1]): inactive

CC(CO)N1CCN(c2cccccc2=O)CC1 (stereo not given)
Score (Rattus norvegicus [6]): inactive

O=C1CCCCCC1N1CCN(CCO)CC1 (stereo not given)
Score (Rattus norvegicus [1]): inactive

CC1CCN(c2cccccc2=O)CC1
Score (Rattus norvegicus [1]): inactive

O=c1ccc(Cl)ccc1N1CCN(CCO)CC1
Score (Rattus norvegicus [1]): inactive

CC(C)(C)N1CCN(c2cccccc2=O)CC1
Score (Rattus norvegicus [1]): inactive

CN1CCN(c2ccccc2)CC1
Score (Rattus norvegicus [1]): inactive

CCOCCN1CCN(c2cccccc2=O)CC1.O=C(O)/C=C\C(=O)O
Score (Rattus norvegicus [2]): 67

CC(=O)OCCN1CCN(c2cccccc2=O)CC1
Score (Rattus norvegicus [7]): 1485
Score (Rattus norvegicus [8]): 3640
Score (Rattus norvegicus [9]): 743
Duration of action (Rattus norvegicus [10]): 10 h
Score (Rattus norvegicus [11]): 106
Score (Rattus norvegicus [2]): 232

CC(O)C(C)N1CCN(c2cccccc2=O)CC1 (stereo not given)
Score (Rattus norvegicus [6]): inactive

CCCN1CCN(c2cccccc2=O)CC1
Score (Rattus norvegicus [2]): 159

CC(C)(C)C(=O)OCCN1CCN(c2cccccc2=O)CC1.O=C(O)/C=C\C(=O)O
Score (Rattus norvegicus [2]): 137

CC(C)CN1CCN(c2cccccc2=O)CC1.O=C(O)/C=C\C(=O)O
Score (Rattus norvegicus [11]): 372

CCOC(=O)CN1CCN(c2cccccc2=O)CC1
Score (Rattus norvegicus [1]): inactive

O=c1cccccc1N1CCN(CCCO)CC1
Score (Rattus norvegicus [2]): 71

O=c1cccccc1N1CCNCC1
Score (Rattus norvegicus [2]): 55

CC(O)CN1CCN(c2cccccc2=O)CC1 (stereo not given)
Score (Rattus norvegicus [11]): 190
Score (Rattus norvegicus [2]): 400

CN1CCC(c2cccccc2=O)CC1
Score (Rattus norvegicus [1]): inactive

O=c1cccccc1N1CCN(CCO)CC1
Score (Rattus norvegicus [8]): 4582
Score (Rattus norvegicus [12]): 1378
Score (Rattus norvegicus [9]): 369
Duration of action (Rattus norvegicus [10]): 12 h
Score (Rattus norvegicus [11]): 88
Score (Rattus norvegicus [2]): 187

CN1CCCN(c2cccccc2=O)CC1
Score (Rattus norvegicus [1]): inactive

CN1CCN(c2cccccc2=O)CC1.O=C(O)/C=C\C(=O)O
Score (Rattus norvegicus [13]): 1814
Duration of action (Rattus norvegicus [10]): 9 h
Score (Rattus norvegicus [2]): 278
Score (Rattus norvegicus [14]): 551
Score (Rattus norvegicus [15]): 2842

CCN1CCN(c2cccccc2=O)CC1
Score (Rattus norvegicus [2]): 70

NC(=O)CN1CCN(c2cccccc2=O)CC1
Score (Rattus norvegicus [1]): inactive

CC(C)N1CCN(c2cccccc2=O)CC1
Score (Rattus norvegicus [2]): 431

O=C(CCCN1CCC(O)(c2ccc(Cl)cc2)CC1)c1ccc(F)cc1 [HALOPERIDOL]
Total no. of turns (Rattus norvegicus [16]): 1055
Total no. of turns (Rattus norvegicus [17]): 1626
Decrease (Rattus norvegicus [18]): -56%
P (Rattus norvegicus [19]): inactive
Total no. of turns (Rattus norvegicus [20]): 567
Decrease (Rattus norvegicus [21]): -77%
Decrease (Rattus norvegicus [22]): -33%

OCCN1CCN(c2ccccc2)CC1
Score (Rattus norvegicus [1]): inactive

O=c1cccccc1N1CCN(CC(O)CO)CC1 (stereo not given)
Score (Rattus norvegicus [2]): 58

N#CCN1CCN(c2cccccc2=O)CC1
Score (Rattus norvegicus [2]): 126
